ChEMBL document CHEMBL1933011, “Probing the antiamoebic and cytotoxicity potency of novel tetrazole and triazine derivatives” (Eur J Med Chem, 2012)

Key:
[1] = tested on: HepG2; assay: Cytotoxicity against human HepG2 cells after 48 hrs by MTT assay; type: cell-based; details: for IC50: Homo sapiens, HepG2, 48 h; for Activity: human, hepg2, 48 h
How it was run: (§1)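 HepG2 in DMEM/10% FBS, 1.2 × 10^4 cells/well, grown 48 h before dosing. Compounds from 10% DMSO stocks diluted in medium, 3.13–100 µM, 48 h at 37 °C, 5% CO2. MTT (5 mg mL-1) for 4 h, DMSO solubilisation, absorbance at 570 nm (reference 655 nm). Viability is treated absorbance relative to untreated control. Triplicate, repeated thrice.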

[2] = tested on: Entamoeba histolytica; assay: Antiamoebic activity against Entamoeba histolytica HM-1:IMSS after 72 hrs by microdilution method; type: functional, organism-based
How it was run: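 E. histolytica HM1:IMSS trophozoites in Diamond TYIS-33 medium; 1 mg mL-1 DMSO stocks, two-fold serial dilutions; 1.7 × 10^4 amoebae/well; sealed, gassed with nitrogen 10 min, 35.5 °C for 72 h. Wells methanol-fixed, eosin-stained, dye released in 0.1N NaOH, OD 490 nm. % inhibition vs control plotted against log dose; IC50 by linear regression. Triplicate, repeated thrice.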

[3] = Safety index, ratio of IC50 for human HepG2 cells to IC50 for Entamoeba histolytica HM-1:IMSS; type: toxicity, cell-based; details: read-out: Ratio IC50
How it was run: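 Safety index calculated as HepG2 MTT IC50 (48 h) divided by E. histolytica HM1:IMSS IC50 (72 h microdilution).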

[4] = tested on: HepG2; assay: Cytotoxicity against human HepG2 cells up to 50 uM after 48 hrs by MTT assay; type: cell-based; details: hepg2, 48 h; how it was run: as §1
[5] = Cytotoxicity against human HepG2 cells assessed as viable cells at 3.13 uM after 48 hrs by MTT assay; type: cell-based; details: read-out: Activity; how it was run: as §1
[6] = Cytotoxicity against human HepG2 cells assessed as viable cells at 25 uM after 48 hrs by MTT assay; type: cell-based; details: read-out: Activity; how it was run: as §1
[7] = tested on: HepG2; assay: Cytotoxicity against human HepG2 cells up to 100 uM after 48 hrs by MTT assay; type: cell-based; details: hepg2, 48 h; how it was run: as §1

Structure (SMILES)	IC50 [1] [µM]	Activity [1]	IC50 [2] [µM]	selectivity ratio [3]	Activity [4]	viability at 48 h, 3.13 µM [5] [%]	viability at 48 h, 25 µM [6] [%]	Activity [7]
O=S(=O)(c1ccccc1)n1nnnc1-c1ccc2c(c1)OCO2	> 100	Dose-dependent effect	7.56	> 13.2	Toxic	92.5	≥ 70	Toxic
O=S(=O)(c1ccc(Cl)cc1Cl)n1nnnc1-c1ccc2c(c1)OCO2	85	Dose-dependent effect	6.9	12.3	Toxic	92.5	≥ 70	Toxic
Nc1nc(N)nc(-c2ccc3c(c2)OCO3)n1		Dose-dependent effect	3.54		Toxic	92.5	≥ 70	Toxic
O=S(=O)(Nc1nc(NS(=O)(=O)c2ccc(Cl)cc2Cl)nc(-c2ccc3c(c2)OCO3)n1)c1ccc(Cl)cc1Cl	> 100	Dose-dependent effect	2.56	> 39.1	Toxic	92.5	≥ 70	Toxic
O=S(=O)(c1ccc(Cl)cc1)n1nnnc1-c1ccc2c(c1)OCO2	> 100	Dose-dependent effect	4.85	> 20.6	Toxic	92.5	≥ 70	Toxic
O=S(=O)(Nc1nc(NS(=O)(=O)c2ccc(Cl)cc2)nc(-c2ccc3c(c2)OCO3)n1)c1ccc(Cl)cc1	> 100	Dose-dependent effect	1.05	> 95.2	Toxic	92.5	≥ 70	Toxic
O=S(=O)(Nc1nc(NS(=O)(=O)c2ccccc2)nc(-c2ccc3c(c2)OCO3)n1)c1ccccc1	> 100	Dose-dependent effect	2.6	> 38.5	Toxic	92.5	≥ 70	Toxic
c1cc2c(cc1-c1nnn[nH]1)OCO2		Dose-dependent effect	14.2		Toxic	92.5	≥ 70	Toxic
Cc1ccc(S(=O)(=O)n2nnnc2-c2ccc3c(c2)OCO3)cc1	> 100	Dose-dependent effect	6.1	> 16.4	Toxic	92.5	≥ 70	Toxic
Cc1ncc([N+](=O)[O-])n1CCO [METRONIDAZOLE]	> 100			> 55.5		92.5		
CC(C)c1ccc(S(=O)(=O)Nc2nc(NS(=O)(=O)c3ccc(C(C)C)cc3)nc(-c3ccc4c(c3)OCO4)n2)cc1	> 100	Dose-dependent effect	2.85	> 35.1	Toxic	92.5	≥ 70	Toxic
CC(C)c1ccc(S(=O)(=O)n2nnnc2-c2ccc3c(c2)OCO3)cc1	> 100	Dose-dependent effect	6.28	> 15.9	Toxic	92.5	≥ 70	Toxic
Cc1ccc(S(=O)(=O)Nc2nc(NS(=O)(=O)c3ccc(C)cc3)nc(-c3ccc4c(c3)OCO4)n2)cc1	> 100	Dose-dependent effect	2.15	> 46.5	Toxic	92.5	≥ 70	Toxic
O=[N+]([O-])c1ccc(S(=O)(=O)Nc2nc(NS(=O)(=O)c3ccc([N+](=O)[O-])cc3)nc(-c3ccc4c(c3)OCO4)n2)cc1	> 100	Dose-dependent effect	1.02	> 98	Toxic	92.5	≥ 70	Toxic
O=[N+]([O-])c1ccc(S(=O)(=O)n2nnnc2-c2ccc3c(c2)OCO3)cc1	84.7	Dose-dependent effect	3.75	22.6	Toxic	92.5	≥ 70	Toxic
